Measured values from ChEMBL document CHEMBL3045693, “Metabolism of diethofencarb (isopropyl 3,4-diethoxyphenylcarbamate) in rats: identification of metabolites in urine” (J Agric Food Chem, 2004).

Assays:
Conditions in all cases: in vivo, 24 h
[1] = Drug excretion in Rattus norvegicus CD Sprague-Dawley (rat) urine assessed as N-(3-ethoxy-4-hydroxyphenyl)-2-hydroxyacetamide at 300 mg/5ml, po daily for 4 consecutive days measured within 1 day after final dose by NMR/MS analysis; type: ADME, organism-based
How it was run: (§1)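 Male CD (Sprague-Dawley) rats, 11 weeks old (n=4), housed individually in glass metabolism cages separating urine and feces. [phenyl-14C]-labelled compound given by gastric probe in corn oil at 300 mg/5 mL/kg daily for 4 days. Urine from the day after the last dose: aqueous layer hydrolysed with sulfatase (with β-glucuronidase activity) in 0.2 M acetate pH 5.0, 37 °C, 19 h. Ethyl acetate extraction, then HPLC/TLC purification and NMR/ESI-MS identification.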

[2] = Drug excretion in Rattus norvegicus CD Sprague-Dawley (rat) urine assessed as (4-acetamino-2-ethoxyphenoxy) acetic acid at 300 mg/5ml, po daily for 4 consecutive days measured within 1 day after final dose by NMR/MS analysis; type: ADME, organism-based; how it was run: as §1
[3] = Drug excretion in Rattus norvegicus CD Sprague-Dawley (rat) urine assessed as 2-{2-ethoxy-4-[(isopropoxycarbonyl)amino]- phenoxy}acetic acid at 300 mg/5ml, po daily for 4 consecutive days measured within 1 day after final dose by NMR/MS analysis; type: ADME, organism-based; how it was run: as §1
[4] = Drug excretion in Rattus norvegicus CD Sprague-Dawley (rat) urine assessed as 3-(3-ethoxy-4-hydroxyphenyl)-4-hydroxy-5-methyloxazolidin- 2-one at 300 mg/5ml, po daily for 4 consecutive days measured within 1 day after final dose by NMR/MS analysis; type: ADME, organism-based; how it was run: as §1
[5] = Drug excretion in Rattus norvegicus CD Sprague-Dawley (rat) urine assessed as 1-hydroxypropan-2-yl 3-ethoxy-4-hydroxycarbanilate at 300 mg/5ml, po daily for 4 consecutive days measured within 1 day after final dose by NMR/MS analysis; type: ADME, organism-based; how it was run: as §1
[6] = Drug excretion in Rattus norvegicus CD Sprague-Dawley (rat) urine assessed as N-(3-ethoxy-4-hydroxy-5-methylsulfinylphenyl) acetamide at 300 mg/5ml, po daily for 4 consecutive days measured within 1 day after final dose by NMR/MS analysis; type: ADME, organism-based; how it was run: as §1
[7] = Drug excretion in Rattus norvegicus CD Sprague-Dawley (rat) urine assessed as 2-acetamino- 3-[5-acetamino-3-ethoxy-2-hydroxyphenylthio]propionic acid at 300 mg/5ml, po daily for 4 consecutive days measured within 1 day after final dose by NMR/MS analysis; type: ADME, organism-based; how it was run: as §1
[8] = Drug excretion in Rattus norvegicus CD Sprague-Dawley (rat) urine assessed as N-(3-ethoxy-4- hydroxyphenyl)acetamide at 300 mg/5ml, po daily for 4 consecutive days measured within 1 day after final dose by NMR/MS analysis; type: ADME, organism-based; how it was run: as §1
[9] = Drug excretion in Rattus norvegicus CDSprague-Dawley (rat) urine assessed as isopropyl 3-ethoxy-4- hydroxy-5-(methylthio) carbanilate at 300 mg/5ml, po daily for 4 consecutive days measured within 1 day after final dose by NMR/MS analysis; type: ADME, organism-based, CD Sprague-Dawley; how it was run: as §1
[10] = Drug excretion in Rattus norvegicus CD Sprague-Dawley (rat) urine assessed as 2-acetamino-3-{4-ethoxy-3-hydroxy-2-[(isopropoxycarbonyl)amino]phenylthio}propionic acid at 300 mg/5ml, po daily for 4 consecutive days measured within 1 day after final dose by NMR/MS analysis; type: ADME, organism-based; how it was run: as §1
[11] = Drug excretion in Rattus norvegicus CD Sprague-Dawley (rat) urine assessed as 2-acetamino-3-{3-ethoxy-2-hydroxy-5-[(isopropoxycarbonyl) amino]phenylthio}propionic acid at 300 mg/5ml, po daily for 4 consecutive days measured within 1 day after final dose by NMR/MS analysis; type: ADME, organism-based; how it was run: as §1

Measured: Drug excretion

CCOc1ccc(NC(=O)OC(C)C)cc1OCC [DIETHENOFENCARB]
Active: all assays above
